Assay outcomes from PubChem.
A selection: hits, their analogues and other compounds. The true share with any hit is near 2.2%.
IMP-1 inh-1 – inhibitors of Pseudomonas aeruginosa IMP-1 metallo-beta-lactamase. 290,000 compounds, 0.45% hits. inhibition, % at 5.6 µM. purified IMP-1, nitrocefin hydrolysis, epi-absorbance fluorescence;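 active means inhibition above the mean plus 3 SD of all compounds in the same screening run, cut at about 4.5% in these data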
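system = purified recombinant IMP-1 beta-lactamase | amount = 0.2 nM IMP-1, as dispensed | medium = HEPES buffer pH 7.1 with ZnSO4 and Brij 35 | times = 25 °C, 15 min preincubation, 25 min reaction | detection = plate fluorescence quenching by hydrolysis product, ex 480/em 530 nm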
VIM-2 inhibitor – inhibitors of Pseudomonas aeruginosa VIM-2 metallo-beta-lactamase | inhibition, % at 5.6 µM | purified VIM-2, nitrocefin hydrolysis, epi-absorbance fluorescence | 290,000 compounds, 0.89% hits;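 active means inhibition above the mean of all tested compounds plus 3 SD, cutoff set per screening run, cut at about 7.5% in these data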;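 further: red hydrolysis product quenches plate fluorescence so inhibitors raise well fluorescence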
PvdQ acylase – P. aeruginosa PvdQ acylase inhibition; purified PvdQ acylase, fluorescence plate reader; inhibition, % at 10 µM; 340,000 compounds, 0.063% hits; in the data active means inhibition above about 30%, passing the limit was not always enough
CR mimetic SO – yeast age-related superoxide inhibition as caloric restriction mimetic; S. cerevisiae aged cells, superoxide DHE fluorescence; active compounds read low; superoxide response (% of plate mean), % at 10 µM; 330,000 compounds, 0.18% hits; AID 2690;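 active means superoxide response under a set limit, about three screen SD below normal, cut at about 65% in these data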;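 further: yeast aged for seven days with compound at 30 °C before DHE staining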
PHOSPHO1 inh – inhibitors of human PHOSPHO1 phosphatase; 290,000 compounds, 1.1% hits; inhibition, % at 13.3 µM; AID 1565; Q8TCT1; recombinant PHOSPHO1, absorbance phosphatase assay; in the data active means inhibition above about 60%
Target sequence (Q8TCT1 whole entry, looked up): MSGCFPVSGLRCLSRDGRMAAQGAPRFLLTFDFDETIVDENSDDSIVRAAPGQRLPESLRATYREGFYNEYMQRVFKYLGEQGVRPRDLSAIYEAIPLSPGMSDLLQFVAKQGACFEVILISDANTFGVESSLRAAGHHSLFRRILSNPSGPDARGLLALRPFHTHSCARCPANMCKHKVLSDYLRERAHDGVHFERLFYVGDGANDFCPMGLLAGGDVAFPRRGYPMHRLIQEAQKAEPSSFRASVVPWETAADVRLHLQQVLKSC
IMP-1 inh-2 – blocks IMP-1 metallo-beta-lactamase in VIM-2 selectivity screen; shares compounds with VIM-2 inhibitor; purified IMP-1, nitrocefin hydrolysis, epi-absorbance fluorescence; AID 1856; inhibition, % at 5.6 µM; 1,300 tested, under 10 active; call rule not given here
VIM-2 FRET inh – VIM-2 FRET inhibition, artifact counter-screen | 1,300 compounds, 23% hits | AID 1857 | inhibition, % at 5.6 µM | purified VIM-2, CCF2 FRET substrate hydrolysis | shares compounds with VIM-2 inhibitor;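 active means inhibition above the mean of all tested compounds plus 3 SD, cut at about 19% in these data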
TEM-1 inh – selectivity counter-screen for VIM-2 inhibitors: E. coli TEM-1 inhibitors | Purified TEM-1, nitrocefin hydrolysis, epi-absorbance fluorescence | inhibition, % at 5.6 µM | shares compounds with VIM-2 inhibitor | 1,300 compounds, 3% hits;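 active means inhibition above that campaign's mean inhibition plus 3 SD, cut at about 0.46% in these data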
Target sequence (P62593 whole entry, looked up): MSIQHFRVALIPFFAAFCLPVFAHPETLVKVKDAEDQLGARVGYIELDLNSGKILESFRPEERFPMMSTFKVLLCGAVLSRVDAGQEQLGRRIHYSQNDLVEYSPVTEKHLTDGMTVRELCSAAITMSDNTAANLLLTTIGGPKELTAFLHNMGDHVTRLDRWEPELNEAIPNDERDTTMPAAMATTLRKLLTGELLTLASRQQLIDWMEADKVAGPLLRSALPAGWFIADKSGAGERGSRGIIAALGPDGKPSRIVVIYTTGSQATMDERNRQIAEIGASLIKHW
VIM-2 confirm 2 – confirmation of P. aeruginosa VIM-2 metallo-beta-lactamase inhibitors | shares compounds with VIM-2 inhibitor | 1,300 compounds, 96% hits | inhibition, % at 5.6 µM | purified VIM-2, nitrocefin hydrolysis, epi-absorbance;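 active means inhibition of the VIM-2 beta-lactamase enzyme above about 11% from the earlier first-round screen, limit read from the data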
Of the large screens only hits and unclear results are named; the others gave an inactive call (follow-up assays come after a bar, where shown).

O=C(NCCCN1CCCC1)c1cc2c(Cl)nc3ccccc3c2s1	VIM-2 inhibitor 22 | IMP-1 inh-2 inactive | VIM-2 FRET inh inactive | TEM-1 inh inactive | VIM-2 confirm 2 35
O=C1C(Br)=Cc2cccc3cccc1c23	VIM-2 inhibitor 15 | IMP-1 inh-2 inactive | VIM-2 FRET inh inactive | TEM-1 inh inactive | VIM-2 confirm 2 20
Oc1ccc(-c2nccc(-c3ccc(F)cc3)n2)cc1	VIM-2 inhibitor 16 | IMP-1 inh-2 inactive | VIM-2 FRET inh inactive | TEM-1 inh inactive | VIM-2 confirm 2 31
Cc1c(C(=O)NC2CCN(Cc3ccccc3)C2)oc2c(Cl)cccc12 (configuration not stated)	none
CC(C)(C)C(=O)Nc1nnc(CSCc2ccccc2F)s1	VIM-2 inhibitor 26 | IMP-1 inh-2 inactive | VIM-2 FRET inh 65 | TEM-1 inh inactive | VIM-2 confirm 2 48
CC1CCCN(S(=O)(=O)c2ccc(C(=O)Nc3nnc(C4=COCCO4)o3)cc2)C1 (configuration not stated)	none
Cc1nnc2c(SC(C)C)nc3ccccc3n12	VIM-2 inhibitor 14 | IMP-1 inh-2 inactive | VIM-2 FRET inh inactive | TEM-1 inh inactive | VIM-2 confirm 2 22
COc1ccc(OCC(=O)OCC(=O)Nc2ccc3[nH]c(=O)[nH]c3c2)cc1	none (no result: IMP-1 inh-1, VIM-2 inhibitor, PHOSPHO1 inh)
Cc1ccc(-c2ccc(/C=N\n3cnnc3)o2)c(Br)c1	VIM-2 inhibitor 13 | IMP-1 inh-2 inactive | VIM-2 FRET inh inactive | TEM-1 inh inactive | VIM-2 confirm 2 24
CC(C)Nc1nc(Cl)nc(N(C#N)CN2C(=O)c3ccccc3C2=O)n1	none
COc1ccc2c(c1OC)C(=O)OC2C1c2c(cc3c(c2OC)OCO3)CCN1C (configuration not stated)	none
Cc1ccc(C)c(S(=O)(=O)N2CCC(c3nc4c(nnn4Cc4ccc(F)cc4)c(=O)[nH]3)CC2)c1	none
S=c1[nH]nc(-c2ccccc2)n1CC1CCCO1 (configuration not stated)	VIM-2 inhibitor 30 | IMP-1 inh-2 inactive | VIM-2 FRET inh 48 | TEM-1 inh inactive | VIM-2 confirm 2 32
Nc1nnc(COc2ccc(Br)cc2Br)s1	none
Cc1cc(-c2ccc(/C=N/n3cnnc3)o2)c(C)c([N+](=O)[O-])c1	VIM-2 inhibitor 87 | IMP-1 inh-2 inactive | VIM-2 FRET inh inactive | TEM-1 inh inactive | VIM-2 confirm 2 91
CC1CCCCN1CCNC(=O)c1cc2c(=O)n(C)c3ccccc3c2n1C (configuration not stated)	VIM-2 inhibitor 20 | IMP-1 inh-2 inactive | VIM-2 FRET inh inactive | TEM-1 inh inactive | VIM-2 confirm 2 31
COc1cccc(CNC(=O)[C@@H](C)N2C(=O)N3CCc4c([nH]c5ccc(OC)cc45)C3(C)C2=O)c1 (some centres not stated)	none
Cc1nn(C(C)C(=O)NCCCN2CCCCCC2)c(=O)c2c1sc1ccccc12 (configuration not stated)	none
COc1cccc(OCC(O)CN2CCC(CN3C(=O)c4cccc5cccc(c45)C3=O)CC2)c1 (configuration not stated)	VIM-2 inhibitor 14 | IMP-1 inh-2 inactive | VIM-2 FRET inh inactive | TEM-1 inh inactive | VIM-2 confirm 2 22
O=C(Nc1nnc(C2CC2)o1)c1ccc(S(=O)(=O)N2CCCCC2)cc1	none
COc1ccccc1C(CNc1ncnc2sc(C)c(C)c12)N(C)C (configuration not stated)	none
Cc1nc(-c2ccccn2)nc(N2CCOCC2)c1Cl	VIM-2 inhibitor 18 | IMP-1 inh-2 inactive | VIM-2 FRET inh inactive | TEM-1 inh inactive | VIM-2 confirm 2 30
O=[N+]([O-])c1cc(-c2ccc(/C=N/n3cnnc3)o2)ccc1Cl	VIM-2 inhibitor 44 | IMP-1 inh-2 inactive | VIM-2 FRET inh inactive | TEM-1 inh inactive | VIM-2 confirm 2 58
COc1ccc(NS(=O)(=O)c2cc(C)ccc2OC)cc1OC	none
Cc1ccc(-c2nn3c(C)nnc3c3ccccc23)cc1S(=O)(=O)NCCN1CCOCC1	VIM-2 inhibitor 42 | IMP-1 inh-2 inactive | VIM-2 FRET inh inactive | TEM-1 inh inactive | VIM-2 confirm 2 58
